From ChEMBL document CHEMBL1141693, “Discovery of benzoylpiperazines as a novel class of potent and selective GlyT1 inhibitors” (Bioorg Med Chem Lett, 2008)

Columns and labels:
[1] = biological target: T1, Sodium- and chloride-dependent glycine transporter 1 (Homo sapiens, UniProt P48067); assay: Inhibition of [3H]glycine uptake at human glycine transporter 1 expressed in CHO cells by scintillation counter; assay type: cell-based
T1 sequence (P48067 whole entry): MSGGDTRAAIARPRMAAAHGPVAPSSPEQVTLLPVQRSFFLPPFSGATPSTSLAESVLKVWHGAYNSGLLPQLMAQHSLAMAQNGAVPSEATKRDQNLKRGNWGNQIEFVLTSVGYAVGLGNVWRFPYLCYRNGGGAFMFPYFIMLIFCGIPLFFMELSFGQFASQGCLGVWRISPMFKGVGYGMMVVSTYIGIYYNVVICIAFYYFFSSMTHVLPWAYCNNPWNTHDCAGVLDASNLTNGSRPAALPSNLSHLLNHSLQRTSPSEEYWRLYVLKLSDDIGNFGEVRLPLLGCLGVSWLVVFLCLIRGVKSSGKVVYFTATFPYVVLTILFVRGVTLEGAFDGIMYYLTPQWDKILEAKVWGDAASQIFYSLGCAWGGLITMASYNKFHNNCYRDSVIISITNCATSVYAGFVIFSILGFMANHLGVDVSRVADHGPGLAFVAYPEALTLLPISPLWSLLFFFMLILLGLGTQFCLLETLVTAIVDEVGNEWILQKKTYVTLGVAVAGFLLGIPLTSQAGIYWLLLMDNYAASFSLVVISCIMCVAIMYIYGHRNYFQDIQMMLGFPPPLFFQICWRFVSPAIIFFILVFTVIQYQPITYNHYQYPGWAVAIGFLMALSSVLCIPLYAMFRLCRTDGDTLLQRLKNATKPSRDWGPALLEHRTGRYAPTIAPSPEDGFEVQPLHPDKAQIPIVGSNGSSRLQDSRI

[2] = biological target: T2, Sodium- and chloride-dependent glycine transporter 2 (Homo sapiens, UniProt Q9Y345); assay: Inhibition of [3H]glycine uptake at human glycine transporter 2 expressed in CHO cells by scintillation counter; assay type: cell-based
T2 sequence (Q9Y345 whole entry): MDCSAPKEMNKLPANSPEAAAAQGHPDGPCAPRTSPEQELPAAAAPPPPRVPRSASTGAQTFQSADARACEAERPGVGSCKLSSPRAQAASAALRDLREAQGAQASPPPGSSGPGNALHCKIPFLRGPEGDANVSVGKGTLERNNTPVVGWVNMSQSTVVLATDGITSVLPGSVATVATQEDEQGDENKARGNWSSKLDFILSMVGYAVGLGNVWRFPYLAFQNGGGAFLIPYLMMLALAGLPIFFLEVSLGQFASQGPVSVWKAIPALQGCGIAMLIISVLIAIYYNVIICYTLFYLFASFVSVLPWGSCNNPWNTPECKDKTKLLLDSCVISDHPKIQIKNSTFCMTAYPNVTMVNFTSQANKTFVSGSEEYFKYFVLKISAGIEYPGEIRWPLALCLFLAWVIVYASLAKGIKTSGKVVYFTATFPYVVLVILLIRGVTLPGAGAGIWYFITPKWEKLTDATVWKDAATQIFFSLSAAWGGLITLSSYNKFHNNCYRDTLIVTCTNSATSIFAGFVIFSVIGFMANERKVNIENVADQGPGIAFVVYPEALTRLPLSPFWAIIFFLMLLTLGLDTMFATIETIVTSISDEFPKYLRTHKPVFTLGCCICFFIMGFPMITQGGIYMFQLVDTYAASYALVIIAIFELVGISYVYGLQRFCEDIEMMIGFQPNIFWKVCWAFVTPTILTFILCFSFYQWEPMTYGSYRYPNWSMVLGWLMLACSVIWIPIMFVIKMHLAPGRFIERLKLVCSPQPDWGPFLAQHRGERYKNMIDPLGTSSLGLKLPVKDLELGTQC
Outline: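 [³H]-glycine uptake inhibition in cells transfected with human GlyT2 cDNA. EC50 is the average of at least two independent experiments.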

For Cc1ccccc1N1CCN(C(=O)c2cc([N+](=O)[O-])ccc2N2CCOCC2)CC1, the EC50 [1] was greater than 10000 nM and the EC50 [2] was 14200 nM.
CC(=O)c1ccc(N2CCN(C(=O)c3cc(S(=O)(=O)Cc4ccccc4)ccc3N3CCOCC3)CC2)c(F)c1 was tested, and the EC50 [1] was greater than 30000 nM and the EC50 [2] was greater than 30000 nM.
CNc1ccc([N+](=O)[O-])cc1C(=O)N1CCN(c2ccc(C(C)=O)cc2F)CC1 was tested, and the EC50 [1] was 1900 nM and the EC50 [2] was 1400 nM.
O=C(c1cc([N+](=O)[O-])ccc1N1CCOCC1)N1CCN(c2ccc(C(F)(F)F)c(F)c2)CC1 gave an EC50 [1] of 37 nM and an EC50 [2] of 15000 nM.
CC(=O)c1ccc(N2CCN(C(=O)c3cc(S(C)(=O)=O)ccc3OC(C)C)CC2)c(F)c1 was tested, and the EC50 [1] was 39 nM and the EC50 [2] was greater than 30000 nM.
For CC(=O)c1ccc(N2CCN(C(=O)c3cccc([N+](=O)[O-])c3)CC2)c(F)c1, the EC50 [1] was 32000 nM and the EC50 [2] was 24500 nM.
COc1cccc(N2CCN(C(=O)c3cc([N+](=O)[O-])ccc3N3CCOCC3)CC2)c1 showed an EC50 [1] of 530 nM and an EC50 [2] of 8300 nM.
O=C(c1cc([N+](=O)[O-])ccc1N1CCOCC1)N1CCN(c2ccc(C(F)(F)F)c(Cl)n2)CC1 gave an EC50 [1] of 33 nM and an EC50 [2] of 24000 nM.
CC(=O)c1ccc(N2CCN(C(=O)c3cc(C)ccc3N3CCOCC3)CC2)c(F)c1 was tested, and the EC50 [1] was greater than 30000 nM and the EC50 [2] was greater than 30000 nM.
CC(=O)c1ccc(N2CCN(C(=O)c3cc([N+](=O)[O-])ccc3N)CC2)c(F)c1 showed an EC50 [1] greater than 10000 nM and an EC50 [2] of 3300 nM.
Work on O=C(c1cc([N+](=O)[O-])ccc1N1CCOCC1)N1CCN(c2ccc(Cl)cc2)CC1 yielded an EC50 [1] of 310 nM and an EC50 [2] of 1170 nM.
Compound Cc1ccc(N2CCN(C(=O)c3cc([N+](=O)[O-])ccc3N3CCOCC3)CC2)cc1 has an EC50 [1] of 2900 nM and an EC50 [2] of 7700 nM.
For COc1ccccc1N1CCN(C(=O)c2cc([N+](=O)[O-])ccc2N2CCOCC2)CC1, the EC50 [1] was greater than 10000 nM and the EC50 [2] was 13400 nM.
For CC(=O)c1ccc(N2CCN(C(=O)c3cc([N+](=O)[O-])ccc3NC(C)C)CC2)c(F)c1, the EC50 [1] was 2 nM and the EC50 [2] was 10000 nM.
With N#Cc1cc(C(F)(F)F)ccc1N1CCN(C(=O)c2cc([N+](=O)[O-])ccc2N2CCOCC2)CC1 the EC50 [1] was 15 nM and the EC50 [2] was greater than 30000 nM.
CS(=O)(=O)c1ccc(N2CCN(C(=O)c3cc([N+](=O)[O-])ccc3N3CCOCC3)CC2)c(F)c1 was tested, and the EC50 [1] was 40 nM and the EC50 [2] was greater than 30000 nM.
COc1ccc(N2CCN(C(=O)c3cc([N+](=O)[O-])ccc3N3CCOCC3)CC2)cc1 gave an EC50 [1] of 1300 nM and an EC50 [2] of 11400 nM.
Compound CC(=O)c1ccc(N2CCN(C(=O)c3cc(N)ccc3N3CCOCC3)CC2)c(F)c1 has an EC50 [1] greater than 30000 nM and an EC50 [2] greater than 30000 nM.
O=C(c1cc([N+](=O)[O-])ccc1N1CCOCC1)N1CCN(c2ccccc2Cl)CC1 gave an EC50 [1] of 1400 nM and an EC50 [2] of 11200 nM.
Work on CC(=O)c1ccc(N2CCN(C(=O)c3cc([N+](=O)[O-])ccc3NC3CCCCC3)CC2)c(F)c1 yielded an EC50 [1] of 2 nM and an EC50 [2] of 8500 nM.
CC(=O)c1ccc(N2CCN(C(=O)c3cc([N+](=O)[O-])ccc3N3CCCCC3)CC2)c(F)c1 was tested, and the EC50 [1] was 1 nM and the EC50 [2] was 4000 nM.
Work on CC(=O)c1ccc(N2CCN(C(=O)c3cc([N+](=O)[O-])ccc3N(C)C)CC2)c(F)c1 yielded an EC50 [1] of 500 nM and an EC50 [2] of 2000 nM.
For O=C(c1cc([N+](=O)[O-])ccc1N1CCOCC1)N1CCN(c2cccc(C(F)(F)F)c2)CC1, the EC50 [1] was 400 nM and the EC50 [2] was 300 nM.
Work on O=C(c1cc([N+](=O)[O-])ccc1N1CCOCC1)N1CCN(c2ccc(C(F)(F)F)cc2)CC1 yielded an EC50 [1] of 100 nM and an EC50 [2] of 3300 nM.
N#Cc1ccc(N2CCN(C(=O)c3cc([N+](=O)[O-])ccc3N3CCOCC3)CC2)cc1 gave an EC50 [1] of 78 nM and an EC50 [2] of 1100 nM.
CC(=O)c1ccc(N2CCN(C(=O)c3cc([N+](=O)[O-])ccc3NCC3CCCCC3)CC2)c(F)c1 gave an EC50 [1] greater than 10000 nM.
Compound O=C(c1cc([N+](=O)[O-])ccc1N1CCOCC1)N1CCN(c2ncc(C(F)(F)F)cc2Cl)CC1 has an EC50 [1] of 47 nM and an EC50 [2] greater than 30000 nM.
Compound CS(=O)(=O)c1ccc(N2CCN(C(=O)c3cc([N+](=O)[O-])ccc3N3CCOCC3)CC2)cc1 has an EC50 [1] of 110 nM and an EC50 [2] of 2100 nM.
For CC(=O)c1ccc(N2CCN(C(=O)c3ccccc3N3CCOCC3)CC2)c(F)c1, the EC50 [1] was greater than 30000 nM.
